Results published in ChEMBL document CHEMBL1128311, “Probes for narcotic receptor-mediated phenomena. 20. Alteration of opioid receptor subtype selectivity of the 5-(3-hydroxyphenyl)morphans by application of the message-address concept: preparation of delta-opioid receptor ligands” (J Med Chem, 1995).
Several values for one entry are separate records, joined by “and”; a condition that tells them apart may be missing. Identical values can stand only once.

Key:
[1] = molecular target: Opioid receptors; mu & delta (Rattus norvegicus) (UniProt P33533+P33535); experiment: Selectivity as the ratio of IC50 value against mu receptor to that of delta receptor.; format: protein assay
[2] = molecular target: Delta-type opioid receptor (Mus musculus) (UniProt P32300); experiment: (§1) Opioid activity against delta-receptor of isolated mouse vas deferens(MVD) at 30 uM
Method in brief: (§2)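 Electrically stimulated contractions of male ICR mouse vas deferens (25-40 g mice) and male Hartley guinea pig ileum longitudinal muscle myenteric plexus strips (250-500 g animals). Tissues held in 37 °C oxygenated Krebs bicarbonate (Mg-free for MVD) at 1 g tension (0.5 g for MVD). Percent inhibition is the contraction height in the 1 min before agonist versus at maximal inhibition. IC50 from nonlinear least squares fit over 2-4 tissues.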

[3] = molecular target: Delta-type opioid receptor (Rattus norvegicus, UniProt P33533); experiment: Inhibition of [3H]DADLE radioligand binding to rat brain opioid receptor delta 1.
Mu-type opioid receptor [4] = molecular target: Mu-type opioid receptor (Rattus norvegicus, UniProt P33535); experiment: Inhibition of [3H]DAMGO radioligand binding to rat brain opioid receptor mu 1.
Method in brief: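 Rat brain membranes labelled with [3H]DAMGO (1-3 nM). Incubation 4 h at 25 °C in 50 mM Tris-HCl pH 7.4 with protease inhibitor cocktail. Nonspecific binding with 20 μM levallorphan. 8-10 drug concentrations, run twice. Dilutions in 10 mM Tris-HCl pH 7.4 with 1 mg/mL BSA. IC50 from curve fitting.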

[5] = molecular target: T1, Kappa-type opioid receptor (Cavia porcellus, UniProt P41144); experiment: Inhibition of [3H]U-69593 radioligand binding to Guinea pig opioid receptor kappa 1.
Mu-type opioid receptor [6] = molecular target: Mu-type opioid receptor (Cavia porcellus, UniProt P97266); experiment: The opioid activity against the mu-receptor in the isolated guinea pig ileum(GPI); format: tissue-based; method in brief: as §2
[7] = molecular target: T1, Kappa-type opioid receptor; experiment: Inhibition of [3H]-U-69,593 radioligand binding to Guinea pig Opioid receptor kappa 1; not determined
Method in brief: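 Guinea pig brain membranes depleted of μ and δ sites by pretreatment with irreversible ligands BIT and FIT, labelled with [3H]-U69,593 (1.2-2.3 nM). Incubation 4-6 h at 25 °C in 50 mM Tris-HCl pH 7.4 with protease inhibitor cocktail and 1 μg/mL captopril. Nonspecific binding with 1 μM U69,593. 8-10 drug concentrations, run twice. IC50 from curve fitting.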

[8] = molecular target: Delta-type opioid receptor (Mus musculus, UniProt P32300); experiment: as §1; method in brief: as §2
Delta-type opioid receptor (Mus musculus, UniProt P32300), sequence (P32300 whole entry): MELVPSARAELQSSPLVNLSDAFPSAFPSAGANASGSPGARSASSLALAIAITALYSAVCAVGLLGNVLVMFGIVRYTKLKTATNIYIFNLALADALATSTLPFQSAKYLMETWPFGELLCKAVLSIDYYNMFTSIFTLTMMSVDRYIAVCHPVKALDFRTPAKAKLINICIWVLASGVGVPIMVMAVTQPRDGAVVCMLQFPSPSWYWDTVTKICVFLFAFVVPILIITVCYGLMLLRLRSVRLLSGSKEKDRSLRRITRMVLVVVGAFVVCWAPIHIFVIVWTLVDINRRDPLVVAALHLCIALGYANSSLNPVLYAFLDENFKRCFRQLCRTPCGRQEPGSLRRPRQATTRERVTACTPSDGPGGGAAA

Mu-type opioid receptor (Cavia porcellus, UniProt P97266), sequence (P97266 whole entry): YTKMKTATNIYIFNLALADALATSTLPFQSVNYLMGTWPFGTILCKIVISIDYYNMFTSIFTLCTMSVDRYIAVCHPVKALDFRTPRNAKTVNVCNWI
Mu-type opioid receptor (Rattus norvegicus, UniProt P33535), sequence (P33535 whole entry): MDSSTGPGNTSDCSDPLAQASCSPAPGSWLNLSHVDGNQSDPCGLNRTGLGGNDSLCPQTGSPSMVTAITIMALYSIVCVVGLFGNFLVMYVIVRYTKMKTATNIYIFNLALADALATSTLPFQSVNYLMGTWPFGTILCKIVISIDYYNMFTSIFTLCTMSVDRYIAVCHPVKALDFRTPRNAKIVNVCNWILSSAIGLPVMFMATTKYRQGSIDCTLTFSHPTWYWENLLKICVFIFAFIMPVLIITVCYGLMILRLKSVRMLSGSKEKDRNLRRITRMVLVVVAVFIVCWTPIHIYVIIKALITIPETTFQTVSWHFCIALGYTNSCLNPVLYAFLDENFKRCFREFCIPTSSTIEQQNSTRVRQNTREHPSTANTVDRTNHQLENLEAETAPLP
Opioid receptors; mu & delta (Rattus norvegicus), sequence (P33533 whole entry, looked up): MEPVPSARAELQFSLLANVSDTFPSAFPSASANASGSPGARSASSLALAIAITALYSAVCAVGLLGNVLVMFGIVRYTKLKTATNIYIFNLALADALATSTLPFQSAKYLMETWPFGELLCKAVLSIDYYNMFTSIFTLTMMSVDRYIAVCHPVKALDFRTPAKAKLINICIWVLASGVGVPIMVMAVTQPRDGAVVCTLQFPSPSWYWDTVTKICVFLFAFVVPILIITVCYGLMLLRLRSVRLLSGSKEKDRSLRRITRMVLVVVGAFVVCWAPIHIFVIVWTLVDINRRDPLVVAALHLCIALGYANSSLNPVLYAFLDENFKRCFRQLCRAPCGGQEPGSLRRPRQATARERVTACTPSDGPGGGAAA
Opioid receptors; mu & delta (Rattus norvegicus), sequence (P33535 whole entry, looked up): as the sequence (P33535 whole entry) above
Delta-type opioid receptor (Rattus norvegicus, UniProt P33533), sequence (P33533 whole entry): as the sequence (P33533 whole entry, looked up) above
T1 sequence (P41144 whole entry): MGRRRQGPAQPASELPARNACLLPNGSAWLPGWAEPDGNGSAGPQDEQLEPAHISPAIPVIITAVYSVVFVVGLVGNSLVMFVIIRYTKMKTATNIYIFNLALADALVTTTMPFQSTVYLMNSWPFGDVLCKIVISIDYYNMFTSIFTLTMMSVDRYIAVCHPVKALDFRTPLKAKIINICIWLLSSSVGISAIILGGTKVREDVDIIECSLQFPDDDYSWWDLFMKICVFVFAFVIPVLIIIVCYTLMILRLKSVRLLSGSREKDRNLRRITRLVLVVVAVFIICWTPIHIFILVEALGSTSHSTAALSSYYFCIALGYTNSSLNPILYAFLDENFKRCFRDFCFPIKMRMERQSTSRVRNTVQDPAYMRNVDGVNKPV
Delta-type opioid receptor (Mus musculus), sequence (P32300 whole entry): as the sequence (P32300 whole entry) above

SMILES | Selectivity [1] | inhibition [2] | IC50 [3] | IC50 (Mu-type opioid receptor [4]) | IC50 [5] | IC50 (Mu-type opioid receptor [6]) | IC50 [7] | IC50 [8]
CN1CCC2(c3cccc(O)c3)CCCC1C2 (stereo in doubt; (-)-1) [listing 1 of 2 here] | < 0.02 | 26% | – | – | – | – | – | –
CN1CCC2(c3cccc(O)c3)CC(=O)CC1C2 (single isomer, unassigned; (-)) [listing 1 of 2 here] | 0.12 | – | – | – | – | – | – | –
Oc1cccc(C23CCN(CCc4ccccc4)C(Cc4[nH]c5ccccc5c42)C3)c1 (single isomer, unassigned; (-)) [listing 1 of 2 here] | – | – | 6.2 nM | 25 nM | > 1000 nM | – | – | –
CN1CCC2(c3cccc(O)c3)CC(=O)CC1C2 (stereo in doubt; 13) [listing 1 of 2 here] | 0.03 | – | – | – | – | – | – | –
Oc1cccc(C23CCN(CCc4ccccc4)C(Cc4[nH]c5ccccc5c42)C3)c1 (single isomer, unassigned; (-)) [listing 2 of 2 here] | 4.03 | – | – | – | – | – | – | –
CC(C)C[C@@H](NC(=O)[C@H](Cc1ccccc1)NC(=O)CNC(=O)[C@@H](C)NC(=O)[C@@H](N)Cc1ccc(O)cc1)C(=O)O [DADLE] | – | – | – | – | – | 28.8 nM | 1.71 nM | –
CN1CCC2(c3cccc(O)c3)Cc3nc4ccccc4cc3C1C2 (stereo not drawn) | – | – | – | – | 197 nM | – | – | –
CN1CCC2(c3cccc(O)c3)CC1Cc1[nH]c3ccccc3c12 (stereo not drawn) | – | – | – | 21.4 nM and 29.8 nM | > 1000 nM | 1940 nM and 2070 nM | – | 1390 nM and 347 nM
CN1CCC2(c3cccc(O)c3)CCCC1C2 (single isomer, unassigned; (+)) [listing 1 of 2 here] | < 0.02 | – | – | – | – | – | – | –
CN1CCC2(c3cccc(O)c3)CCCC1C2 (single isomer, unassigned; (+)) [listing 2 of 2 here] | – | – | > 1000 nM | 21.4 nM | 910 nM | 169 nM | – | 557 nM
CN1CCC2(c3cccc(O)c3)CC(=O)CC1C2 (single isomer, unassigned; (-)) [listing 2 of 2 here] | – | – | 273 nM | 33.5 nM | 981 nM | – | – | –
CN1CCC2(c3cccc(O)c3)CC1C[C@@H](NC(=O)Cc1ccccc1)C2 (stereo partly drawn) | 0.52 | – | 227 nM | 119 nM | 2220 nM | – | – | –
C=CCN1CCC2(c3cccc(O)c3)CC1Cc1[nH]c3ccccc3c12 (stereo not drawn) | 2.58 | – | 140 nM | 361 nM | 2160 nM | – | – | –
CN1CCC2(c3cccc(O)c3)Cc3[nH]c4c(ccc5ccccc54)c3C1C2 (stereo not drawn) | 0.35 | – | 1050 nM | 366 nM | > 1000 nM | – | – | –
Oc1cccc(C23CCN(Cc4ccccc4)C(Cc4[nH]c5ccccc5c42)C3)c1 (stereo not drawn) | 2.76 | – | 184 nM | 508 nM | 90 nM | – | – | –
CCCN1CCC2(c3cccc(O)c3)CC1Cc1[nH]c3ccccc3c12 (stereo not drawn) | 7.4 | – | 40.5 nM | 300 nM | > 1000 nM | – | – | –
CN1CCC2(c3cccc(O)c3)CC1Cc1[nH]c3ccc4ccccc4c3c12 (stereo not drawn) | – | – | > 10000 nM | > 1000 nM | > 1000 nM | – | – | –
CN1CCC2(c3cccc(O)c3)CC1Cc1[nH]c3ccccc3c12 (single isomer, unassigned; (-)) [listing 1 of 2 here] | – | – | 5.6 nM | 14.2 nM | – | 2350 nM | – | 393 nM
CCCCCCCN1CCC2(c3cccc(O)c3)CC1Cc1[nH]c3ccccc3c12 (stereo not drawn) | 1.43 | – | 46.7 nM | 66.6 nM | > 1000 nM | – | – | –

SMILES | Selectivity [1] | inhibition [2] | IC50 [3] | IC50 (Mu-type opioid receptor [4]) | IC50 [5] | IC50 (Mu-type opioid receptor [6]) | IC50 [7] | IC50 [8]
CCCCCN1CCC2(c3cccc(O)c3)CC1Cc1[nH]c3ccccc3c12 (stereo not drawn) | 3.41 | – | 6.9 nM | 23.5 nM | 993 nM | – | – | –
CN1CCC2(c3cccc(O)c3)CC1Cc1[nH]c3c(ccc4ccccc43)c12 (stereo not drawn) | 16.5 | – | 12.6 nM | 208 nM | > 1000 nM | – | – | –
CN1CCC2(c3cccc(O)c3)CC(=O)CC1C2 (single isomer, unassigned; (+)) [listing 1 of 2 here] | – | – | 1140 nM | 137 nM | 5070 nM | – | – | –
CN1CCC2(c3cccc(O)c3)CC1Cc1[nH]c3ccccc3c12 (single isomer, unassigned; (-)) [listing 2 of 2 here] | 2.54 | – | – | – | – | – | – | –
Oc1cccc(C23CCN(CCc4ccccc4)C(Cc4[nH]c5ccccc5c42)C3)c1 (stereo not drawn) [listing 1 of 2 here] | 8.88 | – | – | – | – | – | – | –
Oc1cccc(C23CCN(CC4CC4)C(Cc4[nH]c5ccccc5c42)C3)c1 (stereo not drawn) | 2.14 | – | 84.1 nM | 180 nM | 934 nM | – | – | –
Oc1cccc(C23CCNC(Cc4[nH]c5ccccc5c42)C3)c1 (stereo not drawn) | 5.14 | – | 69.5 nM | 357 nM | > 10000 nM | – | – | –
Oc1cccc(C23CCN(CCc4ccccc4)C(Cc4[nH]c5ccccc5c42)C3)c1 (stereo not drawn) [listing 2 of 2 here] | – | – | 5.7 nM | 50.6 nM | > 1000 nM | – | – | –
CCN1CCC2(c3cccc(O)c3)CC1Cc1[nH]c3ccccc3c12 (stereo not drawn) | 5.4 | – | 233 nM | 1260 nM | > 1000 nM | – | – | –
CN1CCC2(c3cccc(O)c3)C/C(=N/Nc3ccccc3)CC1C2 (stereo not drawn) | 0.08 | – | 111 nM | 8.7 nM | 241 nM | – | – | –
Oc1cccc(C23CCN(CCc4ccccc4)C(Cc4[nH]c5ccccc5c42)C3)c1 (single isomer, unassigned; (+)) [listing 1 of 2 here] | – | – | > 1000 nM | 89.2 nM | > 1000 nM | – | – | –
CN1CCC2(c3cccc(O)c3)Cc3[nH]c4ccccc4c3C1C2 (stereo not drawn) | < 0.04 | – | > 1000 nM | 43.9 nM | 798 nM | – | – | –
CN1CCC2(c3cccc(O)c3)CCCC1C2 (stereo in doubt; (-)-1) [listing 2 of 2 here] | – | – | > 1000 nM | 20.8 nM | 819 nM | 639 nM | – | –
CCCCCCN1CCC2(c3cccc(O)c3)CC1Cc1[nH]c3ccccc3c12 (stereo not drawn) | 2.08 | – | 34 nM | 70.6 nM | > 1000 nM | – | – | –
CN1CCC2(c3cccc(O)c3)CC1C[C@@H](NC(=O)c1ccccc1)C2 (stereo partly drawn) | – | – | 487 nM | – | 5560 nM | – | – | –
CN1CCC2(c3cccc(O)c3)CC(=O)CC1C2 (stereo in doubt; 13) [listing 2 of 2 here] | – | – | 720 nM | 21.2 nM | 2030 nM | – | – | –
CCCCN1CCC2(c3cccc(O)c3)CC1Cc1[nH]c3ccccc3c12 (stereo not drawn) | 4.02 | – | 18 nM | 72.4 nM | > 1000 nM | – | – | –
CN1CCC2(c3cccc(O)c3)CC(=O)CC1C2 (single isomer, unassigned; (+)) [listing 2 of 2 here] | 0.12 | – | – | – | – | – | – | –
Oc1cccc(C23CCN(CCc4ccccc4)C(Cc4[nH]c5ccccc5c42)C3)c1 (single isomer, unassigned; (+)) [listing 2 of 2 here] | < 0.09 | – | – | – | – | – | – | –
